Data: ChEMBL document CHEMBL3779787, “Amorfrutin C Induces Apoptosis and Inhibits Proliferation in Colon Cancer Cells through Targeting Mitochondria” (J Nat Prod, 2016)
Active and inactive are the calls of the source. The rule behind the calls is not given here.

Legend:
HT-29 [1] = experiment: Downregulation of CDK2 expression in human HT-29 cells at 10 uM after 48 hrs by immunoblotting method; assay type: functional, cell-based
Procedure, shortened: (§1)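 HT-29 exposed to 10 μM for 48 h; whole-cell lysates immunoblotted for the indicated proteins (total and cleaved PARP for the apoptosis line).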

HT-29 [2] = experiment: Induction of apoptosis in human HT-29 cells assessed as mitochondrial membrane depolarization after 5 mins by JC-1 dye-based fluorescence assay; assay type: functional, cell-based; settings: HT-29, 5 min
Procedure, shortened: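 HT-29 (40 000 cells/well) treated with concentration series for 5 min at 37 °C, then JC-1 added for a further 10 min and washed. Red (560/590 nm) to green (485/520 nm) fluorescence ratio taken as ΔΨm; variable-slope fit for IC50; means ± SD, n = 4.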

HT-29 [3] = experiment: Induction of apoptosis in human HT-29 cells assessed as DNA fragmentation by measuring cytoplasmic BrdU-labeled DNA at 30 uM by ELISA; assay type: functional, cell-based
Procedure, shortened: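 Cytosolic DNA by ELISA after 4 h treatment. BrdU method: cells (13 000/well) prelabelled with 10 μM BrdU for 2 days at 37 °C, unincorporated BrdU removed before treatment. Oligonucleosome method: 20 000 cells/well, 1 day at 37 °C. Cell-free background subtracted, normalized to vehicle; means ± SEM, n = 4.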

HT-29 [4] = experiment: Increase in extracellular acidification rate in human HT-29 cells at 10 uM measured for 20 to 150 mins by time-resolved fluorescence assay relative to control; assay type: functional
Procedure, shortened: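 HT-29 cells seeded 80 000/well, incubated overnight at 37 °C without CO2. Washed and loaded with pH-sensitive time-resolved fluorescence probe in low-buffering medium (1 mM PBS pH 7.4, 20 mM glucose, salts), 10 min at 37 °C, then compound added, wells unsealed. Read 200 min at 37 °C; lifetime converted to pH, rate taken 20–150 min as H+ change/min; n = 8.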

[5] = molecular target: T1, Peroxisome proliferator-activated receptor gamma (Homo sapiens, UniProt P37231); experiment: Competitive binding affinity to PPARgamma (unknown origin) by TR-FRET assay
T1 sequence (P37231 whole entry): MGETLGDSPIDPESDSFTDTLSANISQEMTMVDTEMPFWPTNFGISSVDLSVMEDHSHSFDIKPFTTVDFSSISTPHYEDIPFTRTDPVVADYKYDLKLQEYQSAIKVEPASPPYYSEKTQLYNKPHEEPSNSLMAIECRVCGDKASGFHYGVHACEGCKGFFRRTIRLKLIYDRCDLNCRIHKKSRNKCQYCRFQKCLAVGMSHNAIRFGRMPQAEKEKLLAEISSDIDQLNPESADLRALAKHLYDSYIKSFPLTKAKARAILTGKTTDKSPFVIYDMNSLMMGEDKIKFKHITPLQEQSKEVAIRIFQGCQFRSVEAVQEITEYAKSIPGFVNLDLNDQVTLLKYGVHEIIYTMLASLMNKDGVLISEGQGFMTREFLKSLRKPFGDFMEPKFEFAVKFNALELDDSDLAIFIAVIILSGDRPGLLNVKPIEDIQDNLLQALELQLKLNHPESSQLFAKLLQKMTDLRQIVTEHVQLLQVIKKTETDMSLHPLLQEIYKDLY

HT-29 [6] = experiment: Downregulation of CDK4 expression in human HT-29 cells at 10 uM after 48 hrs by immunoblotting method; assay type: functional, cell-based; procedure, shortened: as §1
HT-29 [7] = experiment: Induction of ROS generation in human HT-29 cells at 30 uM by CM-H2DCFDA staining-based fluorescence assay in presence of glutathione; assay type: functional, cell-based
Procedure, shortened: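 HT-29 (15 000 cells/well) loaded with 50 μM CM-H2DCFDA in PBS for 30 min at 37 °C, washed, then 60 min in phenol red-free DMEM/F-12. 30 μM compound added alone or with NAC 1 mM, GSH 2.5 mM, D3T 25 μM, α-tocopherol 50 μM or ascorbic acid 500 μM. Fluorescence 485/530 nm read kinetically at 37 °C for 22 h; area under curve; means ± SEM, n = 7.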

HT-29 [8] = experiment: Induction of apoptosis in human HT-29 cells at 30 uM after 24 hrs by annexin V-FLUOS/propidium iodide staining-based flow cytometry in presence of ascorbic acid; assay type: functional, cell-based
Procedure, shortened: (§2)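 HT-29 cells co-incubated 24 h with 30 μM compound and antioxidant: glutathione 2.5 mM, α-tocopherol 50 μM, or ascorbic acid 500 μM. Phosphatidylserine externalization measured by annexin V-FLUOS/propidium iodide staining and flow cytometry. Means ± SEM, n = 3.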

HT-29 [9] = experiment: Increase in extracellular acidification rate in human HT-29 cells at 10 uM measured for 20 to 150 mins by time-resolved fluorescence assay; assay type: functional
Procedure, shortened: (§3)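 HT-29 seeded 80 000 cells/well, held overnight at 37 °C without CO2. Low-buffering medium (1 mM PBS pH 7.4, 20 mM glucose, salts) with pH-sensitive lifetime probe, unsealed wells. Time-resolved fluorescence at 37 °C for 200 min, lifetime converted to pH. Acidification rate (H+ change/min) taken over 20–150 min; means ± SEM, n = 8.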

HT-29 [10] = experiment: Antiproliferative activity against human HT-29 cells assessed as cellular DNA content after 72 hrs by CyQUANT NF fluorescence assay; assay type: functional, cell-based; settings: HT-29, 72 h
Procedure, shortened: (§4)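 Cells seeded at 750 (HT-29), 250 (PC-3) or 900 (T84, MCF7) cells/well, treated next day with concentration series for 72 h (HT-29, PC-3) or 96 h (T84, MCF7). Relative cell number from cellular DNA content by fluorescent DNA-binding dye. Variable-slope fit; efficiency = maximal inhibition (100% − Bottom) vs untreated; IC50 relative to the compound's own maximal efficiency.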

T84 = experiment: Antiproliferative activity against human T84 cells assessed as cellular DNA content after 96 hrs by CyQUANT NF fluorescence assay relative to control; assay type: functional; procedure, shortened: as §4
HT-29 [11] = experiment: Induction of apoptosis in human HT-29 cells at 30 uM after 24 hrs by annexin V-FLUOS/propidium iodide staining-based flow cytometry in presence of glutathione; assay type: functional, cell-based; procedure, shortened: as §2
HT-29 [12] = experiment: Increase in extracellular acidification rate in human HT-29 cells at 2 uM measured for 20 to 150 mins by time-resolved fluorescence assay; assay type: functional; procedure, shortened: as §3
HT-29 [13] = experiment: Induction of apoptosis in human HT-29 cells assessed as increase in caspase 8 activity at 30 uM after 2 hrs by luminescent assay relative to control; assay type: functional
Procedure, shortened: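 HT-29 cells exposed to compound 2 h; effector/initiator caspase enzymatic activity measured by luminescent assays, normalized to control treatment; means ± SEM, n = 4.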

HT-29 [14] = experiment: Antiproliferative activity against human HT-29 cells assessed as cellular DNA content after 72 hrs by CyQUANT NF fluorescence assay in presence of cisplatin; assay type: functional, cell-based
Procedure, shortened: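 HT-29 exposed 72 h to concentration series of mixtures at ratios 7:0 through 0:7 with the partner drug. Relative cell number from DNA-content fluorescence. IC70 = concentration giving 70% inhibition of total cells (means ± SD, n = 4); isobolograms by Loewe additivity, CI(M) = IC70(Mx)/IC70(x) + IC70(My)/IC70(y).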

## COc1c(CC=C(C)C)c(O)c(C(=O)O)c(CCc2ccccc2)c1CC=C(C)C
HT-29 [1]
  Activity: Active
HT-29 [2]
  IC50: 600 nM
HT-29 [3]
  Activity: Active
HT-29 [4]
  fold change (FC): 6
[5]
  Ki: 700 nM
HT-29 [6]
  Activity: Active
HT-29 [7]
  Activity: inactive
HT-29 [8]
  Activity: Active
HT-29 [9]
  Activity: 2.9 ×10⁻⁹ /min
HT-29 [10]
  IC50: 8100 nM
T84
  Efficacy: 99%
HT-29 [11]
  Activity: Active
HT-29 [12]
  Activity: 1.5 ×10⁻⁹ /min
HT-29 [13]
  fold change (FC): 3
HT-29 [14]
  Activity: Active
